# In ChEMBL document CHEMBL3808365, “Potent and Selective CK2 Kinase Inhibitors with Effects on Wnt Pathway Signaling in Vivo” (ACS Med Chem Lett, 2016):
# Calls of active or inactive are those of the source. The rule behind the calls is not given here.
# Experiments:
# [1] = Intrinsic clearance in human liver microsomes; type: ADME; details: read-out: CLH
# [2] = system: Hepatocyte; assay: Drug metabolism in rat hepatocytes assessed as oxidative demethylated metabolite formation; type: ADME, cell-based
# [3] = Intrinsic clearance in rat hepatocyte assessed per 10^6 cells; type: ADME, cell-based; details: hepatocytes, read-out: CLH
# [4] = Inhibition of CK2 in mouse L-Wnt3a cells assessed as suppression of Wnt3a-mediated L S/L Super TOPFlash reporter gene transcription after 24 hrs; details: L Wnt-3A
# [5] = Fraction unbound in human plasma at 10 uM by equilibrium dialysis method; type: ADME, cell-free
# [6] = Antiproliferative activity against human DLD1 cells after 72 hrs by alamar blue assay; type: functional; details: DLD-1, 72 h
# [7] = target: Casein kinase II (Homo sapiens, UniProt P19784+P67870+P68400); assay: Inhibition of CK2 in human DLD1 HA-myr-AKT1 cells assessed as suppression of AKTser129 phosphorylation after 3 to 24 hrs by Western blot analysis
# [8] = system: Liver microsome; assay: Drug metabolism in human liver microsomes in presence of ABT; type: ADME
# Summary of the method: (§1)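 Metabolite formation studied in rat and human liver microsome incubations with ABT present, to probe oxidative clearance.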
# [9] = system: Rattus norvegicus; assay: AUC in rat at 10 mg/kg, po; type: ADME, organism-based; details: in vivo
# [10] = target: Voltage-gated inwardly rectifying potassium channel KCNH2 (Homo sapiens, UniProt Q12809); assay: Inhibition of human ERG expressed in CHO cells by patch clamp assay; type: cell-based
# Chain of Voltage-gated inwardly rectifying potassium channel KCNH2 (Q12809 whole entry, the tested form may be a part): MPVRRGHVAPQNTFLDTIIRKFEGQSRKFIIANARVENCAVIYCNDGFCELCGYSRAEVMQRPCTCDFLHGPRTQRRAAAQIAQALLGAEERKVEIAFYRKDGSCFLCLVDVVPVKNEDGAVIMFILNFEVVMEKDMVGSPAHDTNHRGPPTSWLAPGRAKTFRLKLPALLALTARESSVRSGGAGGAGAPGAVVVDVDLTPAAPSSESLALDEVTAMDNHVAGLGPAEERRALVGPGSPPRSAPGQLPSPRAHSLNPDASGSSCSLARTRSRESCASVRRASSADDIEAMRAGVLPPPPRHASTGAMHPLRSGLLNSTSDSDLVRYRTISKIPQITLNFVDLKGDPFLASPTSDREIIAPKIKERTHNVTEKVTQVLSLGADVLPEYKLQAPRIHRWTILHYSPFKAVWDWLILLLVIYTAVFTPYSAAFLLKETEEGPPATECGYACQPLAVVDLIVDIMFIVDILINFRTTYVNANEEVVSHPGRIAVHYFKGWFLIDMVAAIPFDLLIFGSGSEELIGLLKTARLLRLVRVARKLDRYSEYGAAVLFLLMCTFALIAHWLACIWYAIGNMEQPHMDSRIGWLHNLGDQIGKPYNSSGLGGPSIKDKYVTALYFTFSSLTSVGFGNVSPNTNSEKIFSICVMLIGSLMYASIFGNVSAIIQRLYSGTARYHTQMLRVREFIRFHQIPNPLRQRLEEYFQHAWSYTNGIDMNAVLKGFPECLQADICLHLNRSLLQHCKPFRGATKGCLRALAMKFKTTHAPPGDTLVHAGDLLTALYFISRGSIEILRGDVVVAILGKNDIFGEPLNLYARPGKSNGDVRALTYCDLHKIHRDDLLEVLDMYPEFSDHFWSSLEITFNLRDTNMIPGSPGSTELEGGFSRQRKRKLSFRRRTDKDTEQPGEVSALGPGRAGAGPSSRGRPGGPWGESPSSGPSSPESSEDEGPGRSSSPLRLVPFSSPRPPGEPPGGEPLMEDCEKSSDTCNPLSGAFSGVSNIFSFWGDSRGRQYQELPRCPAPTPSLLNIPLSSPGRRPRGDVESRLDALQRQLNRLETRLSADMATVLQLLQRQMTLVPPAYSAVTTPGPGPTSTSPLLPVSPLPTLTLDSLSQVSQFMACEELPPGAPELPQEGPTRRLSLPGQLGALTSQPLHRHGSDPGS
# [11] = target: T1, Casein kinase II subunit alpha (Homo sapiens, UniProt P68400); assay: Binding affinity to His-tagged recombinant human CK2alpha (6 to 335 residues) after 50 to 116.7 mins by surface plasmon resonance assay
# T1 sequence (P68400 whole entry, the tested form may be a part): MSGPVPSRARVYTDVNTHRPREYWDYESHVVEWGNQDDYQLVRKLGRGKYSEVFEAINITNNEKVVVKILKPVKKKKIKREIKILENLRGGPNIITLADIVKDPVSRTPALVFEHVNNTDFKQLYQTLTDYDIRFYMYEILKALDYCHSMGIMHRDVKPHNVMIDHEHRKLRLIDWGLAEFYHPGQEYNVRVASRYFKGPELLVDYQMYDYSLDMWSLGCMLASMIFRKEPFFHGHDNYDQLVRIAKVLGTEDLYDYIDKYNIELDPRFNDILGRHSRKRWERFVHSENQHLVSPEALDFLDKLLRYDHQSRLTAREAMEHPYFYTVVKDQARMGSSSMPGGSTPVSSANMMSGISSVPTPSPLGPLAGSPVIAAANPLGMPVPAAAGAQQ
# [12] = target: T1, Casein kinase II subunit alpha; assay: Inhibition of full length N-terminal 6xHis-tagged recombinant human CK2alpha expressed in fall armyworm Sf21 cells using BODIPY-FL-RRRDDDSDDD-CONH2 as substrate after 90 mins by mobility shift assay
# [13] = Aqueous solubility of the compound in phosphate buffer at pH 7.4 incubated for 24 hrs by LC/MS/MS method; type: physicochemical
# [14] = system: Liver microsome; assay: Drug metabolism in rat liver microsomes in presence of ABT; type: ADME; summary of the method: as §1
# [15] = Antiproliferative activity against human […] cells after 72 hrs by alamar blue assay; type: functional; details: HCT-116, 72 h
# [16] = Antiproliferative activity against human SW620 cells after 72 hrs by alamar blue assay; type: functional; details: SW-620, 72 h
# [17] = system: Mus musculus; assay: In vivo inhibition of AKT phosphorylation in human SW620 cells xenografted in iv dosed Ncr nu/nu mouse after 48 hrs by Western blot analysis; type: functional, organism-based; details: SW-620
# Summary of the method: (§2)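 SW620 (APC mutant) xenograft mice dosed IV at 10 or 30 mg/kg; pAKT S129 and active β-catenin measured by Western blot of tumor lysates, one lane per vehicle- or compound-treated animal.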
# [18] = target: Dual specificity tyrosine-phosphorylation-regulated kinase 1B (Homo sapiens) (UniProt Q9Y463); assay: Inhibition of Dyrk1b (unknown origin) 0.1 uM by quantitative PCR
# Chain of Dual specificity tyrosine-phosphorylation-regulated kinase 1B (Homo sapiens) (Q9Y463 whole entry, looked up): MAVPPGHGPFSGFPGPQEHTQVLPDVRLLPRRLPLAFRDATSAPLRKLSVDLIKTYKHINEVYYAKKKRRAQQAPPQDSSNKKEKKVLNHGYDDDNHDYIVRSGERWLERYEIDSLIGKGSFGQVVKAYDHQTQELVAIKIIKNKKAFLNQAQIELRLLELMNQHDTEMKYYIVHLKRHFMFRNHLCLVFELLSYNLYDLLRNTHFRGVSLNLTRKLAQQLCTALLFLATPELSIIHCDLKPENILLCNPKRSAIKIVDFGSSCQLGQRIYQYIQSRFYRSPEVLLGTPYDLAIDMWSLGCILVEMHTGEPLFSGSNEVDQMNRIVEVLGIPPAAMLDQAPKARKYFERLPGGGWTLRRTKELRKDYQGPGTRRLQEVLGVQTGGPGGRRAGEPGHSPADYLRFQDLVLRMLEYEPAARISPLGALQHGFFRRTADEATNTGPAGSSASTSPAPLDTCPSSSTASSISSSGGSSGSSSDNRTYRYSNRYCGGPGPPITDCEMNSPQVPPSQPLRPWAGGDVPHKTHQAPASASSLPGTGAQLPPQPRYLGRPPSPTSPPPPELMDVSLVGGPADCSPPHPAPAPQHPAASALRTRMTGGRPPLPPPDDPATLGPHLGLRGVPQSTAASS
# Summary of the method: (§3)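 Single-concentration screen at 0.1 μM, run as part of a selectivity panel of 402 kinases.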
# [19] = Antitumor activity against human HCT116 cells harboring beta-catenin mutation xenografted in Ncr nu/nu mouse at 30 mg/kg, ip administered as bolus dose for once in every week for 3 weeks; type: functional; details: HCT-116, ip, 504 h, read-out: TGI
# Summary of the method: (§4)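 Mouse xenografts (HCT-116 β-catenin mutant; SW620 APC mutant) dosed at 30 mg/kg weekly for 3 cycles; efficacy expressed as % tumor growth inhibition.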
# [20] = system: Mus musculus; assay: Toxicity in Ncr nu/nu mouse xenografted with human SW620 cells harboring APC mutation assessed as reduction in body weight at 30 mg/kg, ip measured on day 25; type: organism-based, SW-620; set-up: scale not given: the % may be the effect or the level left; details: in vivo
# Summary of the method: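 SW620 (APC mutant) xenograft mice dosed weekly for 3 cycles; body weight change in treated animals recorded on day 25 as mean % change.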
# [21] = target: Homeodomain-interacting protein kinase 4 (Homo sapiens) (UniProt Q8NE63); assay: Inhibition of Hipk4 (unknown origin) at 0.1 uM by quantitative PCR; summary of the method: as §3
# [22] = target: Death-associated protein kinase 2 (Homo sapiens) (UniProt Q9UIK4); assay: Inhibition of Dapk2 (unknown origin) at 0.1 uM by quantitative PCR; summary of the method: as §3
# [23] = system: Mus musculus; assay: Toxicity in ip dosed Ncr nu/nu mouse xenografted with human SW620 cells harboring APC mutation assessed as reversible body weight loss measured on day 25; type: organism-based, SW-620; details: in vivo
# [24] = system: SW-620; assay: Antitumor activity against human SW620 cells harboring APC mutation xenografted in ip dosed Ncr nu/nu mouse administered as bolus dose for once in every week for 3 weeks; type: functional, organism-based
# [25] = Antitumor activity against human SW620 cells harboring APC mutation xenografted in Ncr nu/nu mouse at 30 mg/kg, ip administered as bolus dose for once in every week for 3 weeks; type: functional; details: SW-620, ip, 504 h, read-out: TGI; summary of the method: as §4
# [26] = target: Homeodomain-interacting protein kinase 3 (Homo sapiens) (UniProt Q9H422); assay: Inhibition of Hipk3 (unknown origin) at 0.1 uM by quantitative PCR; summary of the method: as §3
# Chain of Homeodomain-interacting protein kinase 3 (Homo sapiens) (Q9H422 whole entry, looked up): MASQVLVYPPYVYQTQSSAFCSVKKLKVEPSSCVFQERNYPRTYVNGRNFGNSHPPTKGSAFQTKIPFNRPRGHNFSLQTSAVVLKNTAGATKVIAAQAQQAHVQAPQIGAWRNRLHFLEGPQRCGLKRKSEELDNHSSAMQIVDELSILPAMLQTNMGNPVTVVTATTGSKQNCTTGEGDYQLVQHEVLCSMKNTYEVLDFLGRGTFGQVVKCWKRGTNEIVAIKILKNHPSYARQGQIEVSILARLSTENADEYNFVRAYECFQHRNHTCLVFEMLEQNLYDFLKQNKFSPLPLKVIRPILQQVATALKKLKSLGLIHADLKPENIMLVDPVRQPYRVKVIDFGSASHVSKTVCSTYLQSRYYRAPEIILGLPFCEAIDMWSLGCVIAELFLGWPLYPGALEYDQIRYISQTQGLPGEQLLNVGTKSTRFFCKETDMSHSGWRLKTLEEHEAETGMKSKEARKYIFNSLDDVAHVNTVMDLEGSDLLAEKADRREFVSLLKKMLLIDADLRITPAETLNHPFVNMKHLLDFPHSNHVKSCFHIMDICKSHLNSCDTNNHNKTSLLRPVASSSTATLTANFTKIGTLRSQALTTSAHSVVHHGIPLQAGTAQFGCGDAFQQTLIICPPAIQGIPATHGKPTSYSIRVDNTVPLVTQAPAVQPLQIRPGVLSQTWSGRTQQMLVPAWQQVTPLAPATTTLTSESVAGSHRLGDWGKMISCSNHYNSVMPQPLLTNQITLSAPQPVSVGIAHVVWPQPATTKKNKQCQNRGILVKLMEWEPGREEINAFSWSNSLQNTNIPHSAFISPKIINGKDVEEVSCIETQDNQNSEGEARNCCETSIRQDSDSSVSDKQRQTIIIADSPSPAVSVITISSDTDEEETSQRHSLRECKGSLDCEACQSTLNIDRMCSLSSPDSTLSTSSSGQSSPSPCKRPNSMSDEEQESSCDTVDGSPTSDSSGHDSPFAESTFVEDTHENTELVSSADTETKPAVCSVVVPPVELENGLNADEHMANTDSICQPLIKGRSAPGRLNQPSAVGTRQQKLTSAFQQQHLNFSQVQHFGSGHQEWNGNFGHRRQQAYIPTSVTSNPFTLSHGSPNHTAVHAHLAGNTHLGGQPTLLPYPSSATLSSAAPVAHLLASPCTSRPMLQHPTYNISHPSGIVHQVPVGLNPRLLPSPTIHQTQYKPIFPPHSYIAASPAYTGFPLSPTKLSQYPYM
# [27] = system: HCT-116; assay: Antitumor activity against human HCT116 cells harboring beta-catenin mutation xenografted in ip dosed Ncr nu/nu mouse administered as bolus dose for once in every week for 3 weeks; type: functional, organism-based
# [28] = system: Mus musculus; assay: In vivo inhibition of AKT phosphorylation at S129 in human DLD1 cells xenografted in Ncr nu/nu mouse at 10 mg/kg, iv measured up to 24 hrs; type: functional, organism-based; details: DLD-1
# Summary of the method: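 DLD-1 TOPflash xenograft mice given a single 10 mg/kg IV dose; tumor AKT Ser129 phosphorylation assessed out to 24 h.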
# [29] = system: Mus musculus; assay: In vivo inhibition of Wnt-associated Tcf4-luciferase gene transcription in human DLD1 cells xenografted in Ncr nu/nu mouse at 10 mg/kg, iv measured at 8 hrs; type: functional; details: DLD-1, iv
# [30] = target: Death-associated protein kinase 3 (Homo sapiens) (UniProt O43293); assay: Inhibition of Dapk3 (unknown origin) at 0.1 uM by quantitative PCR; summary of the method: as §3
# [31] = target: Dual specificity tyrosine-phosphorylation-regulated kinase 4 (Homo sapiens) (UniProt Q9NR20); assay: Inhibition of Dyrk4 (unknown origin) at 0.1 uM by quantitative PCR; summary of the method: as §3
# Chain of Dual specificity tyrosine-phosphorylation-regulated kinase 4 (Homo sapiens) (Q9NR20 whole entry): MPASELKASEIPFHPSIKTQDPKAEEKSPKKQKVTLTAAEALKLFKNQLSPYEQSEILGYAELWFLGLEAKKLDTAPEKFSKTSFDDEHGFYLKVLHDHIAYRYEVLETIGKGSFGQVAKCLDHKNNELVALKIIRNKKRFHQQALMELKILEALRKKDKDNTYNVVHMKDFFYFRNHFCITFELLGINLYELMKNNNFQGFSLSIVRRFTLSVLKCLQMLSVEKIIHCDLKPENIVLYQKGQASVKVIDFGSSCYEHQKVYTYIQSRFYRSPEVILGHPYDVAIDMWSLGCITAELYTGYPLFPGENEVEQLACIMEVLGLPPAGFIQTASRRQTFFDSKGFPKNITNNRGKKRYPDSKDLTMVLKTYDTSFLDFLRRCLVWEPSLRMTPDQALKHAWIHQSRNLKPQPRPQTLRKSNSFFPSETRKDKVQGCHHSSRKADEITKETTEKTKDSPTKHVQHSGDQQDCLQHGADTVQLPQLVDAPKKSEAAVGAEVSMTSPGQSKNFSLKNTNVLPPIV
# [32] = system: Mus musculus; assay: Toxicity in ip dosed Ncr nu/nu mouse xenografted with human HCT-116 cells harboring beta-catenin mutation assessed as reversible body weight loss measured on day 25; type: organism-based; details: in vivo
# [33] = system: Mus musculus; assay: In vivo inhibition of active beta-catenin phosphorylation at Ser37 or Thr41 in human SW620 cells xenografted in iv dosed Ncr nu/nu mouse after 48 hrs by Western blot analysis; type: functional, organism-based; details: SW-620; summary of the method: as §2
# [34] = system: L-Wnt3a; assay: Inhibition of CK2 in mouse L-Wnt3a cells assessed as depletion of active form of beta-catenin after 1 hr by Western blot method; type: cell-based
# [35] = target: Homeodomain-interacting protein kinase 2 (Homo sapiens) (UniProt Q9H2X6); details: 0.1 uM
# [36] = target: Homeodomain-interacting protein kinase 1 (Homo sapiens) (UniProt Q86Z02); assay: Inhibition of Hipk1 (unknown origin) at 0.1 uM by quantitative PCR; summary of the method: as §3
# [37] = target: Dual specificity tyrosine-phosphorylation-regulated kinase 1A (Homo sapiens) (UniProt Q13627); assay: Inhibition of Dyrk1a (unknown origin) at 0.1 uM by quantitative PCR; summary of the method: as §3
# [38] = target: Dual specificity tyrosine-phosphorylation-regulated kinase 3 (Homo sapiens) (UniProt O43781); assay: Inhibition of Dyrk3 (unknown origin) at 0.1 uM by quantitative PCR; summary of the method: as §3
# Chain of Dual specificity tyrosine-phosphorylation-regulated kinase 3 (Homo sapiens) (O43781 whole entry): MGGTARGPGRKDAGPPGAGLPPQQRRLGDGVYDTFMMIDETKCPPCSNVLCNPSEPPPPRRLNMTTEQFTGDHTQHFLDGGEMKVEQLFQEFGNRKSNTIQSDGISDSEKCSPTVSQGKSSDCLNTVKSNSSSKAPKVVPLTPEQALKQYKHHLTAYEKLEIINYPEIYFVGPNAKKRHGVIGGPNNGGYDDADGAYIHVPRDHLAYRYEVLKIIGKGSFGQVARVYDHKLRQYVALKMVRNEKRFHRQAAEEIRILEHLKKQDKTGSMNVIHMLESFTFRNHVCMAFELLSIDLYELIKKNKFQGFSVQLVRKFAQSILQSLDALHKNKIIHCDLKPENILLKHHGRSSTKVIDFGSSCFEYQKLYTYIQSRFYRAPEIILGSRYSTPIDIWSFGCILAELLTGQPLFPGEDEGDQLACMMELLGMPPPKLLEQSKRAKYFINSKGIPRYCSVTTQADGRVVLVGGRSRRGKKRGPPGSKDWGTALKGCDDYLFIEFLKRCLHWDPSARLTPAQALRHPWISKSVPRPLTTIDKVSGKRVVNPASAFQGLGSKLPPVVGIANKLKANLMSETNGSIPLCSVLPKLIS
# [39] = target: Bone morphogenetic protein receptor type-1B (Homo sapiens) (UniProt O00238); assay: Inhibition of BMPR1b (unknown origin) at 0.1 uM by quantitative PCR
# Chain of Bone morphogenetic protein receptor type-1B (Homo sapiens) (O00238 whole entry): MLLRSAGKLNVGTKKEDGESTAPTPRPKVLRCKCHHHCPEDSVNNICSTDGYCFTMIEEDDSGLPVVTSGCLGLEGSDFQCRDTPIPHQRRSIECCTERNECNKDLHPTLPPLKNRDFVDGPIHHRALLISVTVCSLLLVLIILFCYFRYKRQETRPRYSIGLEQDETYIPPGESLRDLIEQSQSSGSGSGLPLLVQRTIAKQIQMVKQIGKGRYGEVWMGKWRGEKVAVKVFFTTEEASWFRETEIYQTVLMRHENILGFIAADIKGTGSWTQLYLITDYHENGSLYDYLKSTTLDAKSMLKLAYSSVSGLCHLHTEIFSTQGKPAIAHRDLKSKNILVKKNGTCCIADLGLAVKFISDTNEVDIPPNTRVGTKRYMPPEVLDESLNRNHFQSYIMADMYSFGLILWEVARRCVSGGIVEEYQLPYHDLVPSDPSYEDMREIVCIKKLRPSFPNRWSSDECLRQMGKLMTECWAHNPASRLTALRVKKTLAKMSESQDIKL
# [40] = system: Plasma; assay: Drug uptake in Ncr nu/nu mouse plasma xenografted with human DLD1 cells at 10 mg/kg, iv measured up to 24 hrs; type: ADME, organism-based, DLD-1; details: in vivo
# Summary of the method: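 Single 10 mg/kg IV dose in DLD-1 TOPflash xenograft mice; plasma drug concentration followed to 24 h.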
smiles,measurement,setting,value
CC(=O)Nc1cc(Nc2cc(NC3CC3)n3ncc(C#N)c3n2)ccc1N(C)CCN(C)C,microsomal CLint,[1],9 µL/min/mg
same,Drug metabolism,[2],metabolite_detected
same,hepatocyte CLint,[3],32 µL/min/1e6 cells
same,IC50,[4],75 nM
same,fraction unbound at 10 µM,[5],0.26
same,GI50,[6],80 nM
same,IC50,[7],1 nM
same,Drug metabolism,[8],metabolite_notdetected
same,AUC,[9],0.36 µM·h
same,IC50,[10],4000 nM
same,Kd,[11],0.0482 nM
same,IC50,[12],< 3 nM
same,solubility at 24 h,[13],> 1000 µM
same,Drug metabolism,[14],metabolite_notdetected
same,GI50,[15],30 nM
same,GI50,[16],30 nM
CC(=O)Nc1cc(Nc2cc(NC3CC3)n3ncc(C#N)c3n2)ccc1N(C)CCN,microsomal CLint,[1],7 µL/min/mg
same,inhibition,[17],Dose-dependent effect
same,hepatocyte CLint,[3],8 µL/min/1e6 cells
same,inhibition,[18],> 50%
same,inhibition in vivo at 30 mg/kg,[19],94%
same,IC50,[4],43 nM
same,Activity,[20],6.8%
same,inhibition,[21],> 50%
same,inhibition,[22],> 50%
same,fraction unbound at 10 µM,[5],0.39
same,Activity,[23],Dose-dependent effect
same,GI50,[6],50 nM
same,TGI,[24],Dose-dependent effect
same,inhibition in vivo at 30 mg/kg,[25],74%
same,inhibition,[26],> 50%
same,TGI,[27],Dose-dependent effect
same,inhibition,[28],Active
same,inhibition in vivo at 10 mg/kg,[29],40%
same,inhibition,[30],> 50%
same,IC50,[10],> 100000 nM
same,inhibition,[31],> 50%
same,Activity,[32],Dose-dependent effect
same,inhibition,[33],Dose-dependent effect
same,inhibition,[34],Dose-dependent effect
same,inhibition,[35],> 50%
same,solubility at 24 h,[13],> 1000 µM
same,inhibition,[36],> 50%
same,GI50,[15],10 nM
same,inhibition,[37],> 50%
same,inhibition,[38],> 50%
same,inhibition,[39],74%
same,GI50,[16],5 nM
same,Drug uptake,[40],Not Active
